# Measured values from ChEMBL document CHEMBL1667760, “Synthesis and biological evaluation of 3,5-diaryl isoxazoline/isoxazole linked 2,3-dihydroquinazolinone hybrids as anticancer agents” (2011).
# The source made the active and inactive calls. The rule behind the calls is not given here.
# Columns and labels:
# [1] = Cytotoxicity against human […] cells after 48 hrs by sulforhodamine B assay; format: functional
# In short: (§1)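 Run by the NCI 60-cell-line screen. A one-dose pre-test was done first, followed by the main test over a 5-log dose range (10^-4 to 10^-8 M). Results are reported as log molar GI50 (50% net growth inhibition), TGI (total growth inhibition) and LC50 (50% net cell death), with mean-graph midpoints across all lines.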
# EKVX = test: Cytotoxicity against human EKVX cells after 48 hrs by sulforhodamine B assay; format: functional
# In short: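 Run by the NCI 60 human tumour cell line screen. A one-dose pre-test across sixty lines came first. The main test then used a 5-log dose range (10^-4–10^-8 M). Values derived per cell line were GI50 (log molar concentration for 50% net growth inhibition), TGI (total growth inhibition) and LC50 (50% net cell death).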
# NCI-H460 = test: Cytotoxicity against human NCI-H460 cells after 48 hrs by sulforhodamine B assay; format: functional; settings: NCI-H460, 48 h; in short: as §1
# NCI-H522 = test: Cytotoxicity against human NCI-H522 cells after 48 hrs by sulforhodamine B assay; format: functional; settings: NCI-H522, 48 h; in short: as §1
# KM12 = test: Cytotoxicity against human KM12 cells after 48 hrs by sulforhodamine B assay; format: functional; settings: KM12, 48 h; in short: as §1
# PC-3 = test: Cytotoxicity against human PC3 cells after 48 hrs by sulforhodamine B assay; format: functional; settings: PC-3, 48 h
# In short: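 Cells were grown in RPMI 1640 with 10% FBS and 2 mM L-glutamine, plated at densities set by doubling time, and pre-incubated 24 h at 37 °C, 5% CO2. Drugs were tested at 0.1, 1, 10 and 100 µM in triplicate wells for 48 h continuous exposure. Cells were fixed with 10% TCA (final) and stained with 0.4% SRB. A540 was read against a 690 nm reference, and percent growth was calculated relative to control. Experiments were repeated three times.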
# SNB-75 = test: Cytotoxicity against human SNB75 cells after 48 hrs by sulforhodamine B assay; format: functional; settings: SNB-75, 48 h
# In short: (§2)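 NCI 60-cell-line panel screen of human tumor lines: a one-dose pre-test, then the main test over a 5-log range (10^-4–10^-8 M). GI50, TGI and LC50 are reported as log molar concentrations for 50% net growth inhibition, total growth inhibition and 50% net cell death. Mean graph midpoints are also calculated.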
# SK-MEL-28 = test: Cytotoxicity against human SK-MEL-28 cells after 48 hrs by sulforhodamine B assay; format: functional; settings: SK-MEL-28, 48 h; in short: as §1
# UACC-62 = test: Cytotoxicity against human UACC62 cells after 48 hrs by sulforhodamine B assay; format: functional; settings: UACC-62, 48 h; in short: as §2
# IGROV-1 = test: Cytotoxicity against human IGROV1 cells after 48 hrs by sulforhodamine B assay; format: functional; settings: IGROV-1, 48 h; in short: as §1
# ACHN = test: Cytotoxicity against human ACHN cells after 48 hrs by sulforhodamine B assay; format: functional; in short: as §1
# CAKI-1 = test: Cytotoxicity against human Caki1 cells after 48 hrs by sulforhodamine B assay; format: functional; settings: CAKI-1, 48 h; in short: as §1
# UO-31 = test: Cytotoxicity against human UO31 cells after 48 hrs by sulforhodamine B assay; format: functional; settings: UO-31, 48 h; in short: as §2
# MCF7 [2] = test: Cell cycle arrest in human MCF7 cells assessed as accumulation at G0 phase at 5 uM after 24 hrs using propidium iodide staining by flow cytometry relative to control; format: functional
# In short: (§3)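 MCF-7 cells were seeded at 5×10^5 per 60 mm dish and grown 24 h. They were then exposed to 5 uM compound for a further 24 h, with untreated control cells alongside. Cells were trypsinised, fixed in ice-cold 70% ethanol (4 °C, 30 min), treated with 1 mg/ml RNase A (37 °C, 30 min) and stained with propidium iodide/citrate/Triton solution. DNA content was read by flow cytometry on 20,000 events.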
# MCF7 [3] = test: Cell cycle arrest in human MCF7 cells assessed as accumulation at S phase at 5 uM after 24 hrs using propidium iodide staining by flow cytometry relative to control; format: functional; in short: as §3
# Tubulin (Homo sapiens) = Tubulin (Homo sapiens) (UniProt P68371+Q9H4B7+P0DPH7+P68366+Q13509+Q71U36+P04350+Q3ZCM7+P07437+P68363+Q9BQE3+Q6PEY2+Q13885+Q9BVA1+Q9BUF5); test: Inhibition of tubulin polymerization in human MCF7 cells assessed as disrupted microtubule organization at 5 uM after 48 hrs by microscopic analysis; format: cell-based
# In short: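 MCF-7 cells on coverslips incubated 48 h with or without compound. Fixed in 3% paraformaldehyde/0.02% glutaraldehyde, permeabilized in -20 °C methanol, blocked with 1% BSA. Stained with mouse monoclonal anti-tubulin and FITC secondary; confocal imaging to judge microtubule network integrity.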
# MCF7 [4] = test: Induction of apoptosis in human MCF7 cells assessed as nuclear fragmentation at 5 uM after 48 hrs by DAPI staining; format: functional, cell-based
# In short: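 MCF-7 cells grown on glass coverslips and incubated 48 h with or without compound. Fixed in 3% paraformaldehyde/0.02% glutaraldehyde in PBS, stained with DAPI, and nuclear morphology examined by fluorescence microscopy.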
# MCF7 [5] = test: Reduction of cyclin B expression in human MCF7 cells at 5 uM after 24 hrs by Western blotting; format: functional, cell-based
# In short: (§4)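 MCF-7 cells, kept in DMEM with 10% fetal calf serum at 37 °C under 5% CO2, treated 24 h. Lysis in ice-cold RIPA with protease inhibitors; Bradford quantitation; 30 µg protein per lane on 12% SDS-PAGE, then PVDF. Primary antibodies (1:500) at 4 °C overnight; HRP secondary (1:2000); chemiluminescence detection; β-actin loading control.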
# MCF7 [6] = test: Induction of apoptosis in human MCF7 cells assessed as increase of cleaved PARP level at 5 uM after 24 hrs by Western blotting; format: functional, cell-based; in short: as §4
# [7] = read-out: pLC50 (the source's name) (converted)
structure (smiles),measurement,setting,value
COc1cc(C2NC(=O)c3ccccc3N2)ccc1OCCCCCOc1c(OC)cc(C2=NOC(c3cc(OC)c(OC)c(OC)c3)C2)cc1OC (centres undefined),GI50,[1],0.0851 µM
same,CC50,[1]; [7],> 100 µM
same,TGI,[1]; read-out: pTGI (converted),2.29 µM
same,CC50,EKVX; [7],> 100 µM
same,TGI,EKVX; read-out: pTGI,> 100 µM
same,GI50,NCI-H460,13.5 µM
same,CC50,NCI-H460; [7],> 100 µM
same,TGI,NCI-H460; read-out: pTGI (converted),60.3 µM
same,GI50,NCI-H522,10.7 µM
same,CC50,NCI-H522; [7],93.3 µM
same,TGI,NCI-H522; read-out: pTGI (converted),31.6 µM
same,GI50,KM12,5.5 µM
same,CC50,KM12; [7],> 100 µM
same,TGI,KM12; read-out: pTGI,> 100 µM
same,LC50,PC-3,> 100 µM
same,GI50,PC-3; read-out: pGI50 (converted),28.8 µM
same,TGI,PC-3; read-out: pTGI,> 100 µM
same,GI50,SNB-75,11.2 µM
same,CC50,SNB-75; [7],> 100 µM
same,TGI,SNB-75; read-out: pTGI,> 100 µM
same,GI50,SK-MEL-28,5.25 µM
same,CC50,SK-MEL-28; [7],> 100 µM
same,TGI,SK-MEL-28; read-out: pTGI,> 100 µM
same,GI50,UACC-62,0.257 µM
same,CC50,UACC-62; [7],> 100 µM
same,TGI,UACC-62; read-out: pTGI,> 100 µM
same,GI50,IGROV-1,1.12 µM
same,CC50,IGROV-1; [7],> 100 µM
same,TGI,IGROV-1; read-out: pTGI (converted),50.1 µM
same,GI50,ACHN,0.324 µM
same,CC50,ACHN; [7],> 100 µM
same,TGI,ACHN; read-out: pTGI,> 100 µM
same,GI50,CAKI-1,> 100 µM
same,CC50,CAKI-1; [7],> 100 µM
same,TGI,CAKI-1; read-out: pTGI,> 100 µM
same,GI50,UO-31,10.7 µM
same,CC50,UO-31; [7],> 100 µM
same,TGI,UO-31; read-out: pTGI,> 100 µM
same,Activity,MCF7 [2],1.57%
same,Activity,MCF7 [3],22.38%
same,inhibition,Tubulin (Homo sapiens),Active
same,inhibition,MCF7 [4],Active
same,Activity,MCF7 [5],Active
same,Activity,MCF7 [6],Active
